From ChEMBL document CHEMBL5131379 (J Med Chem, 2021)
Calls of active or inactive are those of the source. No cut-off for these calls is given here.

What was measured:
[1] = in vitro; settings: human, MRC9 cells
[2] = Cytotoxicity against human MRC9 cells assessed as reduction in cell growth incubated for 72 hrs by Cell titer-blue assay; type: toxicity, cell-based
[3] = target: Histone deacetylase 1 (Homo sapiens) (UniProt Q13547); assay: Inhibition of HDAC1 in human MV4-11 cells assessed as acetylation of histone H3 incubated for 6 hrs by Western blot analysis; type: cell-based
Procedure, shortened: (§1)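 Protein was measured by BCA and run on a 4–20% SDS gel, then transferred to nitrocellulose and blocked in 5% milk. Primary antibodies were incubated overnight at 4 °C, with HSC70 as loading control. HRP secondaries were used with ECL detection.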

[4] = target: T1, Protein deacetylase HDAC6 (Homo sapiens) (UniProt Q9UBN7); assay: Inhibition of HDAC6 in human MV4-11 cells assessed as increase in acetylated alpha-tubulin incubated for 6 hrs by Western blot analysis; type: cell-based
T1 sequence (whole entry): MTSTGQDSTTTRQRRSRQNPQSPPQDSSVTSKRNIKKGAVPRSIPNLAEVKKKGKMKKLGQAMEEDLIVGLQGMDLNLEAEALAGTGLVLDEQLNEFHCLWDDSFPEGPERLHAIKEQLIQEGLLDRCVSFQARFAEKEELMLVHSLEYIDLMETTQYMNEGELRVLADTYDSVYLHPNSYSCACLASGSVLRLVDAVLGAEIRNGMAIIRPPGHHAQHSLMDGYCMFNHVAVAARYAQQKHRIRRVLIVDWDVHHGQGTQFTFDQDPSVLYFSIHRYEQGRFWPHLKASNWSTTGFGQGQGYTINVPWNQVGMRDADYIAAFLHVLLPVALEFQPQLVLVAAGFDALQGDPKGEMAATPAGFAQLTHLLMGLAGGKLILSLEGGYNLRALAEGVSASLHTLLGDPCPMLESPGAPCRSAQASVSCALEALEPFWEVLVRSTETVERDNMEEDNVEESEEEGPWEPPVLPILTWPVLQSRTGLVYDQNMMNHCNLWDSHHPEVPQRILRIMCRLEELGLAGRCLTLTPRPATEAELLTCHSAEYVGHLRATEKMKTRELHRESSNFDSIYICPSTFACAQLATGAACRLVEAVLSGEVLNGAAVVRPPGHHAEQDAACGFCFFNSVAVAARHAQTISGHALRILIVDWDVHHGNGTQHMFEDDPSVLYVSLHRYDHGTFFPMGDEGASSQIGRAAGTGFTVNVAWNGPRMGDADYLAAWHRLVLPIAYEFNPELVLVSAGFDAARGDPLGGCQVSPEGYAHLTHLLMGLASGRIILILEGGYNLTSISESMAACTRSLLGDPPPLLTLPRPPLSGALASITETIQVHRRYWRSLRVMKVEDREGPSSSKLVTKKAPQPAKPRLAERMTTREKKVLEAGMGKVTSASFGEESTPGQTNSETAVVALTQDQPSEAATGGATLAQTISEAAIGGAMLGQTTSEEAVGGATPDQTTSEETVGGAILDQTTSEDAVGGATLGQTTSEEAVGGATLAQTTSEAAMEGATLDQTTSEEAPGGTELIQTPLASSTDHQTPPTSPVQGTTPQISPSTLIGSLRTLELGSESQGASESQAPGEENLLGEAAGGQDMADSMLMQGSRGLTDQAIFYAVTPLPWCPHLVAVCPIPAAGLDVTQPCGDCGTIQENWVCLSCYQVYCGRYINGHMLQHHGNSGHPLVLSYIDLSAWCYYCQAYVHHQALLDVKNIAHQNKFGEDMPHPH
Procedure, shortened: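 Protein quantified by BCA, run on 4–20% SDS gel, blotted to nitrocellulose. Probed overnight at 4 °C for acetylated α-tubulin and acetylated H3 (Lys18), HSC70 as loading control. HRP secondaries, ECL detection.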

[5] = system: MV4-11; assay: Induction of apoptosis in human MV4-11 cells assessed as viable cells at 0.5 uM measured after 18 hrs by Annexin V-FITC/propidium iodide staining based FACS flow cytometry (reference value: 83.23%); type: functional; settings: read-out: Activity
[6] = system: MV4-11; assay: Induction of apoptosis in human MV4-11 cells assessed as late apoptotic cells at 1 uM measured after 18 hrs by Annexin V-FITC/propidium iodide staining based FACS flow cytometry (reference value: 7.49%); type: functional
[7] = system: MV4-11; assay: Induction of apoptosis in human MV4-11 cells at 0.5 uM assessed as increase in cleaved caspase-3 level measured after 6 hrs by Western blot analysis; type: functional, cell-based
Procedure, shortened: as §1

[8] = system: MV4-11; assay: Induction of apoptosis in human MV4-11 cells assessed as early apoptotic cells at 2 uM measured after 18 hrs by Annexin V-FITC/propidium iodide staining based FACS flow cytometry (reference value: 2.23%); type: functional
[9] = target: T1, Protein deacetylase HDAC6 (Homo sapiens); assay: Binding affinity to HDAC6 (unknown origin) assessed as residence time
[10] = system: MV4-11; assay: Induction of apoptosis in human MV4-11 cells assessed as early apoptotic cells at 4 uM measured after 18 hrs by Annexin V-FITC/propidium iodide staining based FACS flow cytometry (reference value: 2.23%); type: functional
[11] = system: MV4-11; assay: Induction of apoptosis in human MV4-11 cells assessed as early apoptotic cells at 0.25 uM measured after 18 hrs by Annexin V-FITC/propidium iodide staining based FACS flow cytometry (reference value: 2.23%); type: functional
[12] = system: MV4-11; assay: Induction of apoptosis in human MV4-11 cells assessed as late apoptotic cells at 2 uM measured after 18 hrs by Annexin V-FITC/propidium iodide staining based FACS flow cytometry (reference value: 7.49%); type: functional
[13] = system: MV4-11; assay: Induction of apoptosis in human MV4-11 cells assessed as late apoptotic cells at 0.25 uM measured after 18 hrs by Annexin V-FITC/propidium iodide staining based FACS flow cytometry (reference value: 7.49%); type: functional
[14] = system: MV4-11; assay: Induction of apoptosis in human MV4-11 cells assessed as viable cells at 2 uM measured after 18 hrs by Annexin V-FITC/propidium iodide staining based FACS flow cytometry (reference value: 83.23%); type: functional; settings: read-out: Activity
[15] = system: MV4-11; assay: Induction of apoptosis in human MV4-11 cells assessed as early apoptotic cells at 0.5 uM measured after 18 hrs by Annexin V-FITC/propidium iodide staining based FACS flow cytometry (reference value: 2.23%); type: functional
[16] = system: MV4-11; assay: Induction of apoptosis in human MV4-11 cells at 0.5 uM assessed as increase in cleaved PARP-1 level measured after 6 hrs by Western blot analysis; type: functional, cell-based
Procedure, shortened: as §1

[17] = system: MV4-11; assay: Induction of apoptosis in human MV4-11 cells assessed as late apoptotic cells at 0.5 uM measured after 18 hrs by Annexin V-FITC/propidium iodide staining based FACS flow cytometry (reference value: 7.49%); type: functional
[18] = system: MV4-11; assay: Induction of apoptosis in human MV4-11 cells assessed as early apoptotic cells at 1 uM measured after 18 hrs by Annexin V-FITC/propidium iodide staining based FACS flow cytometry (reference value: 2.23%); type: functional
[19] = system: MV4-11; assay: Induction of apoptosis in human MV4-11 cells at 0.5 uM assessed as increase in cleaved caspase-3 level measured after 6 hrs by Western blot analysis
[20] = system: MV4-11; assay: Induction of apoptosis in human MV4-11 cells assessed as viable cells at 4 uM measured after 18 hrs by Annexin V-FITC/propidium iodide staining based FACS flow cytometry (reference value: 83.23%); type: functional; settings: read-out: Activity
[21] = system: MV4-11; assay: Induction of apoptosis in human MV4-11 cells assessed as late apoptotic cells at 4 uM measured after 18 hrs by Annexin V-FITC/propidium iodide staining based FACS flow cytometry (reference value: 7.49%); type: functional
[22] = system: MV4-11; assay: Induction of apoptosis in human MV4-11 cells assessed as viable cells at 0.25 uM measured after 18 hrs by Annexin V-FITC/propidium iodide staining based FACS flow cytometry (reference value: 83.23%); type: functional; settings: read-out: Activity
[23] = target: T1, Protein deacetylase HDAC6 (Homo sapiens); assay: Inhibition of HDAC6 in human HeLa cells assessed as increase in acetylated alpha tubulin level incubated for 6 hrs by immunofluorescent assay; type: cell-based
Procedure, shortened: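 HeLa cells (DMEM, 10% FBS, 37 °C, 5% CO2) seeded subconfluent; inhibitor added after 24 h, increasing doses for 6 h. Fixed in 4% formaldehyde, permeabilised with 1% Triton X-100, blocked in 5% BSA. Stained for acetylated α-tubulin and acetylated histone H3 (Lys18), DAPI counterstain. Intensity from imaging, n = 3, two-way ANOVA with Tukey test.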

Sequence of Histone deacetylase 1 (Homo sapiens) (Q13547 whole entry): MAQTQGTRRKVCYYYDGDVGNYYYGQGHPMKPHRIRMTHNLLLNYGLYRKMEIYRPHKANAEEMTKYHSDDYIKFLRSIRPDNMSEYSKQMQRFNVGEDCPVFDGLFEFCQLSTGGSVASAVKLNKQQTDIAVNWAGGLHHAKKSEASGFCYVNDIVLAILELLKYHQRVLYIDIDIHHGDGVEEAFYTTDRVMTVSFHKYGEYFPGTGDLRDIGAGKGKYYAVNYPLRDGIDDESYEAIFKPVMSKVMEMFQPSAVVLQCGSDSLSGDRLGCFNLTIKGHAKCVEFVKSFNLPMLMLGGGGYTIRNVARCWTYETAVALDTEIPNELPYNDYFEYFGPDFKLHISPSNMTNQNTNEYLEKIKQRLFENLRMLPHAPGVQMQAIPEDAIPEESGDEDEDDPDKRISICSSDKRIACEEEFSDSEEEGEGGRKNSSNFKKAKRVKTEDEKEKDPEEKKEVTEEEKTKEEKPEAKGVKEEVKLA

SMILES: O=C(NO)c1ccc(CN(C2CC2)S(=O)(=O)c2c(F)c(F)cc(F)c2F)cc1
- IC50 at 72 h [1]: > 15 µM

SMILES: O=C(NO)c1ccc(CN(C2CC2)S(=O)(=O)c2c(F)cc(F)cc2F)cc1
- IC50 at 72 h [1]: > 20 µM

SMILES: O=C(CCCCCCNC(=O)c1cnc(N(c2ccccc2)c2ccccc2Cl)nc1)NO [CITARINOSTAT]
- IC50 at 72 h [2]: > 30 µM
- inhibition [3]: Active
- IC50 at 72 h [1]: > 30 µM
- inhibition [4]: Active

SMILES: O=C(NO)c1ccc(CN(C2CC2)S(=O)(=O)c2c(F)c(F)c(Cl)c(F)c2F)cc1
- IC50 at 72 h [1]: > 30 µM

SMILES: O=C(CCCCCCNC(=O)c1cnc(N(c2ccccc2)c2ccccc2)nc1)NO [RICOLINOSTAT]
- IC50 at 72 h [1]: > 20 µM

SMILES: CN(Cc1ccc(C(=O)NO)cc1)S(=O)(=O)c1c(F)c(F)c(F)c(F)c1F
- IC50 at 72 h [1]: > 30 µM

SMILES: O=C(NO)c1ccc(CNC(=O)c2c(F)c(F)c(F)c(F)c2F)cc1
- IC50 at 72 h [1]: > 50 µM

SMILES: O=C(NO)c1ccc(CNS(=O)(=O)c2c(F)c(F)c(F)c(F)c2F)cc1
- IC50 at 72 h [1]: > 25 µM

SMILES: CC(C)N(Cc1ccc(C(=O)NO)cc1)S(=O)(=O)c1c(F)c(F)c(F)c(F)c1F
- IC50 at 72 h [1]: > 10 µM

SMILES: O=C(NO)c1ccc(CN(C2CC2)S(=O)(=O)c2cc(F)c(F)c(F)c2F)cc1
- viability at 0.5 µM [5]: 49.5%
- Activity [6]: 22.3%
- Activity [7]: Active
- Activity [8]: 24.39%
- TIME [9]: 0.386 h
- Activity [10]: 24.37%
- Activity [11]: 6.73%
- Activity [12]: 19.6%
- Activity [13]: 13.93%
- viability at 2 µM [14]: 8.34%
- Activity [15]: 15.26%
- Activity [16]: Active
- Activity [17]: 17.58%
- IC50 at 72 h [1]: > 20 µM
- Activity [18]: 18.12%
- Activity [19]: Active
- viability at 4 µM [20]: 7.61%
- Activity [21]: 19.18%
- viability at 0.25 µM [22]: 70.6%
- inhibition [4]: Active
- inhibition [23]: Active

SMILES: O=C(NO)c1ccc(CN(C2CC2)S(=O)(=O)c2c(F)c(Cl)c(F)c(Cl)c2F)cc1
- IC50 at 72 h [1]: > 50 µM

SMILES: O=C(NO)c1cccc(CN(C2CC2)S(=O)(=O)c2c(F)c(F)c(F)c(F)c2F)c1
- IC50 at 72 h [1]: > 50 µM

SMILES: O=C(NO)c1ccc(CN(C2CC2)S(=O)(=O)c2c(F)cc(F)c(Cl)c2F)cc1
- IC50 at 72 h [1]: > 20 µM

SMILES: O=C(NO)c1ccc(CN(C2CC2)S(=O)(=O)c2c(F)c(F)c(F)c(F)c2F)cc1
- IC50 at 72 h [1]: > 20 µM

SMILES: O=C(NO)c1ccc(CN(C2CC2)S(=O)(=O)c2ccc(F)cc2)cc1
- IC50 at 72 h [1]: > 50 µM

SMILES: O=C(NO)c1ccc(CN(C2CC2)S(=O)(=O)c2cc(F)c(F)c(F)c2)cc1
- IC50 at 72 h [1]: > 25 µM
